Test [1] deals with 53BP1 −/− mouse embryonic fibroblasts. The test can be described thus: Metaphase spreads, radial chromosomes, 53BP1 −/− MEFs. It counts as cell-based. The settings on record: TIP60 siRNA + Olaparib; 53BP1 −/− vs 53BP1 +/+ MEFs. An outline of the steps:
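53BP1+/+ and 53BP1−/− MEFs were transfected with control or mouse TIP60 siRNA using RNAiMax, analysed 48–72 h later, and treated with Olaparib. Cells were arrested with 0.5 μM nocodazole for 3–4 h, swollen in 75 mM KCl, fixed on ice in 3:1 methanol/acetic acid, dropped onto slides at 55°C and Giemsa-stained. Metaphases were scored for radial chromosomes, with significance by Fisher's exact test.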

For the next test, the system named is BRCA1 mutant cells. The settings on record: ref [39],[40], cited from earlier work.
A further test concerns U2OS cells. Description: Survival following Olaparib. The format is cell-based. The settings on record: percentage survival.
A further test has as its system RPA. Description: RPA accumulation at LacI-FokI DSBs. Particulars: U2OS-DSB-reporter cells; TSA 0.5 μM vs DMSO; 200 cells per group, at least 2 independent experiments. The format is cell-based. An outline of the steps:
(§1)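 U2OS cells carrying the LacI-FokI DSB reporter were grown in DMEM with 10% calf serum and siRNA-transfected, then analysed 48–72 h later. DSBs were induced with mCherry-LacI-FokI, with DMSO or 0.5 μM TSA. Coverslips were fixed, permeabilised and immunostained for RPA or Rad51, then mounted with DAPI. The mCherry signal marked the damaged area, where focus presence or intensity was scored after background subtraction per cell.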

In another test the test system is H4ac. Description: ChIP-qPCR H4ac at U2OS-DSB-reporter locus. The format is cell-based. Particulars: 0.5 μM TSA vs DMSO; DSBs induced by mCherry-LacI-FokI. An outline of the steps: (§2)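 U2OS-DSB-reporter cells were given 0.5 μM TSA or DMSO, for 5 h where stated, and DSBs were induced by mCherry-LacI-FokI. Cells were formaldehyde-crosslinked, and chromatin was sonicated to 200–500 bp and immunoprecipitated overnight at 4°C with antibody to 53BP1, BRCA1 or H4ac. After washing and de-crosslinking, SYBR Green qPCR was run at reporter primer sets, quantified against diluted-input standard curves, with S.E.M. and Student t test.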
Background: Real-time PCR tracks product formation cycle by cycle.

The next test deals with BRCA1. The test can be described thus: ChIP-qPCR BRCA1 at U2OS-DSB-reporter locus. The format is cell-based. Particulars: 0.5 μM TSA for 5 hours vs DMSO; DSBs induced by mCherry-LacI-FokI. An outline of the steps: as §2
Another test deals with Rad51. Description: Rad51 accumulation at LacI-FokI DSBs. The format is cell-based. The settings on record: U2OS-DSB-reporter cells; TSA 0.5 μM vs DMSO; 200 cells per group, at least 2 independent experiments. An outline of the steps:
as §1

The subject of another test is 53BP1. The test can be described thus: ChIP-qPCR 53BP1 at U2OS-DSB-reporter locus. The format is cell-based. The settings on record: 0.5 μM TSA, 5 hours before DSB induction by mCherry-LacI-FokI; locus p4. An outline of the steps:
as §2

Another test concerns H4K20me2 in U2OS cells. The test can be described thus: Immunoblot of total H4K20me2. The format is cell-based. Particulars: acid-eluted histones from U2OS cells, 0.5 μM TSA, 5 hours. In general terms: In western blotting, separated proteins are transferred to a membrane and probed.
Test [2] concerns BRCA1 and 53BP1 at subtelomeric chromatin in 293T cells. The test can be described thus: ChIP BRCA1 and 53BP1 at subtelomeric regions, TRF1-FokI. The format is cell-based. Particulars: 293T cells expressing TRF1-FokI, TSA treatment. An outline of the steps:
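293T cells were transfected with a TRF1-FokI plasmid; controls lacked TRF1-FokI. 16 h later cells were cross-linked in 1% formaldehyde for 10 min and quenched with 0.125 M glycine. Chromatin was sonicated to 200–500 bp and immunoprecipitated overnight at 4°C with BRCA1 or 53BP1 antibodies on protein A agarose. After salt/LiCl/TE washes, chromatin was de-crosslinked overnight at 65°C, then subtelomeric SYBR Green qPCR against input standard curves.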

Another test has as its system 53BP1 IRIF in U2OS cells. The test can be described thus: 53BP1 IRIF. The settings on record: HDACi 5 hours prior to 10 Gy IR (TSA 0.5 µM), fixed 5 hours later. It counts as cell-based. An outline of the steps:
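U2OS cells on coverslips were fixed and permeabilized, then incubated with primary antibody against 53BP1, washed in PBST, and incubated with secondary antibody. Coverslips were mounted in DAPI-containing medium. Images were captured on the same day at equal exposure in 8-bit grayscale and analysed on unmodified images.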

The next test deals with 53BP1-Tudor. The test can be described thus: NMR titration of 53BP1-Tudor with H4 peptide. It counts as binding. An outline of the steps: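 0.3 mM 15N-labelled 53BP1-Tudor titrated with unlabelled H4 peptide (synthetic H4K20me2, aa 14-27) from a 15 mM stock and followed by 1H-15N HSQC. In the reverse titration, 0.5 mM 13C/15N-labelled recombinant H4KC20me2 (aa 14-27, dimethyl-lysine analogue) received unlabelled Tudor from a 5 mM stock and was followed by 1H-13C HSQC.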

Take `O=C(c1cc(Cc2n[nH]c(=O)c3ccccc23)ccc1F)N1CCN(C(=O)C2CC2)CC1` [Olaparib]: the “impact of TIP60 knockdown on radial chromosome formation by 53BP1 nullizygosity” value in [1] is recorded as “strongly mitigated”. The “sensitivity to Olaparib, BRCA1 mutation with 53BP1 nullizygosity” value in the test with BRCA1 mutant cells (BRCA1 mutation and 53BP1 nullizygosity) was “reversed”. For the same compound, the “sensitivity to Olaparib, BRCA1 mutation” value in the test on BRCA1 mutant cells (BRCA1 mutation) was “hypersensitivity”. In addition, the “sensitivity to Olaparib, TIP60 deficiency with accompanying 53BP1 knockdown” value in the test on U2OS cells (TIP60 and 53BP1 siRNA) is listed as “reversed”. In the test with U2OS cells (TIP60 siRNA), the “sensitivity to Olaparib, TIP60 deficiency” value is given as “hypersensitivity”.

On to `CC(/C=C/C(=O)NO)=C\[C@@H](C)C(=O)c1ccc(N(C)C)cc1` [TSA, trichostatin A], for which the “RPA accumulation at the LacI-FokI reporter after RVB1 or TIP60 knockdown” value in the test on RPA is “restored”. Also, in the test on H4ac, the “H4 acetylation (H4ac)” value is “elevated”. Besides, in the test with BRCA1, the “increase in BRCA1 occupancy” value is given as about 4 fold. Moreover, in the test on Rad51, the “Rad51 accumulation at the LacI-FokI reporter after RVB1 or TIP60 knockdown” value was “restored”. In addition, the 53BP1 association entry in the test with 53BP1 was “diminished”. In the test with H4K20me2 in U2OS cells, the “total H4K20me2” value is recorded as “did not affect”. Besides, in [2], the “response of BRCA1 and 53BP1 at subtelomeric chromatin” value was “divergent response”. The “53BP1 IRIF” value in the test with 53BP1 IRIF in U2OS cells is recorded as “strongly reduced”.

As for “non-methylated H4K20 peptide: corresponding non-methylated peptide, control”, the “Trp1495 indole HN shift, in words” value in the test with 53BP1-Tudor (^1H-^15N HSQC, 53BP1-Tudor titrated with non-methylated peptide, vs H4K20me2) is given as “markedly reduced”.

With “H4K20me2: H4K20me2 peptide (aa 14-27) chemically synthesized”, the “shifts of Trp1495 side chain resonances” value in the test with 53BP1-Tudor (^1H-^13C HSQC, 298 K, pH 7.0) is “large downfield shifts”. The “downfield shift of Trp1495 indole HN proton” value in the test on 53BP1-Tudor (^1H-^15N HSQC, 0.3 mM ^15N-labeled 53BP1-Tudor, 298 K, 25 mM sodium phosphate, pH 7.0) was found to be 0.8 p.p.m. Further, the “changes in chemical shift of 53BP1-Tudor binding cage residues (Trp1495, Tyr1502, Phe1519, Asp1521, Tyr1523)” value in the test with 53BP1-Tudor (^1H-^15N HSQC, 298 K, 25 mM sodium phosphate, pH 7.0) is listed as “pronounced changes in chemical shift”.

Values taken from article PMC3594358 (Nature structural & molecular biology, 2013).
